What was measured:
Acetylcholinesterase [1] = biological target: T1, Acetylcholinesterase (Rattus norvegicus, UniProt P37136); experiment: Inhibition of Wistar rat brain AChE by Ellman colorimetric assay
T1 sequence (P37136 whole entry): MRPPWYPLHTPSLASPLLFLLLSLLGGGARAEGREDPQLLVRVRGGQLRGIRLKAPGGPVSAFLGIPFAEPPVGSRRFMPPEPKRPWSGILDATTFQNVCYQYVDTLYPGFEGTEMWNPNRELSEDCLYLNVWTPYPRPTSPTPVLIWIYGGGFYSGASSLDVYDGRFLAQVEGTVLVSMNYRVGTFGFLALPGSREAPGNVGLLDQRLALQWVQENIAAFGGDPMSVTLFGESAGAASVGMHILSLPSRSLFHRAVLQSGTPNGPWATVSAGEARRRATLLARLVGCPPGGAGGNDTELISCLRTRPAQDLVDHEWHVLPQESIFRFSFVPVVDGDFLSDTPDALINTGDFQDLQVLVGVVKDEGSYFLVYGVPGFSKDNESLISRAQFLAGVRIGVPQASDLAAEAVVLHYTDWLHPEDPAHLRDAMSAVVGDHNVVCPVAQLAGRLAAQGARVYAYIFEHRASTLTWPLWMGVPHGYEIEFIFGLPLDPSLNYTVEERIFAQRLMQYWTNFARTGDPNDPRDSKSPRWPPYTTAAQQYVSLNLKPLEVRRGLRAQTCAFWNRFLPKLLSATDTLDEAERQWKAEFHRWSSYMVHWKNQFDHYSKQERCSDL
Procedure, shortened: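 Rat brain homogenate as the enzyme source. Ellman method with DTNB and 1.0 mM acetylthiocholine at 37 °C. Enzyme, buffer, DTNB and inhibitor were preincubated 10 min before substrate was added. Absorbance at 412 nm was read every 1 min for 10 min. Inhibitor range was 0–200 nM. IC50 is the concentration giving 50% inhibition; duplicate means.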

Acetylcholinesterase [2] = biological target: Acetylcholinesterase (Homo sapiens, UniProt P22303); experiment: Inhibition of human serum AChE by Ellman colorimetric assay
Chain of Acetylcholinesterase (Homo sapiens, UniProt P22303) (P22303 whole entry): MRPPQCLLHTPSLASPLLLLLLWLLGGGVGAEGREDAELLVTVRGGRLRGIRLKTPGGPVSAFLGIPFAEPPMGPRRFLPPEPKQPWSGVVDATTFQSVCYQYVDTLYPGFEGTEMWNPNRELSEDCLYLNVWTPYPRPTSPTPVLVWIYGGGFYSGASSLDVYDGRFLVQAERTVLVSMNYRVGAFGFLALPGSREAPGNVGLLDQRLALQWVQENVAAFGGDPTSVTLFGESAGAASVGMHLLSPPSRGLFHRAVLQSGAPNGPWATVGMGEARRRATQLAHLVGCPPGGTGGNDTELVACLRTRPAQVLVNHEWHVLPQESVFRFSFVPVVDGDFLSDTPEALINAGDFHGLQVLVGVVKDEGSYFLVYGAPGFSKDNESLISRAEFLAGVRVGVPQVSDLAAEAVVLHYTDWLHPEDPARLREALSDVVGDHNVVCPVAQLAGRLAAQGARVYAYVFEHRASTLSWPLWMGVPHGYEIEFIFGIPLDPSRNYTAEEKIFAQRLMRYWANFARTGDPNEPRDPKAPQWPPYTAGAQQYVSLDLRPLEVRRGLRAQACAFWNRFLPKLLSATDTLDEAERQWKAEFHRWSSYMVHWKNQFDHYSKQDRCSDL
Procedure, shortened: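 Crude AChE was the supernatant of fresh volunteer blood mixed with 3.8% trisodium citrate (9:1) and spun at 3000 rpm, 0 °C, 20 min. Ellman assay with DTNB and 1.0 mM acetylthiocholine at 37 °C, after 10 min preincubation with inhibitor. A412 was followed over 10 min. Inhibitor range was 0–200 nM. IC50 is the 50% inhibition point; duplicate means.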

Acetylcholinesterase [3] = biological target: Acetylcholinesterase (Electrophorus electricus, UniProt O42275); experiment: Inhibition of electric eel AChE by Ellman colorimetric assay
Chain of Acetylcholinesterase (Electrophorus electricus, UniProt O42275) (O42275 whole entry): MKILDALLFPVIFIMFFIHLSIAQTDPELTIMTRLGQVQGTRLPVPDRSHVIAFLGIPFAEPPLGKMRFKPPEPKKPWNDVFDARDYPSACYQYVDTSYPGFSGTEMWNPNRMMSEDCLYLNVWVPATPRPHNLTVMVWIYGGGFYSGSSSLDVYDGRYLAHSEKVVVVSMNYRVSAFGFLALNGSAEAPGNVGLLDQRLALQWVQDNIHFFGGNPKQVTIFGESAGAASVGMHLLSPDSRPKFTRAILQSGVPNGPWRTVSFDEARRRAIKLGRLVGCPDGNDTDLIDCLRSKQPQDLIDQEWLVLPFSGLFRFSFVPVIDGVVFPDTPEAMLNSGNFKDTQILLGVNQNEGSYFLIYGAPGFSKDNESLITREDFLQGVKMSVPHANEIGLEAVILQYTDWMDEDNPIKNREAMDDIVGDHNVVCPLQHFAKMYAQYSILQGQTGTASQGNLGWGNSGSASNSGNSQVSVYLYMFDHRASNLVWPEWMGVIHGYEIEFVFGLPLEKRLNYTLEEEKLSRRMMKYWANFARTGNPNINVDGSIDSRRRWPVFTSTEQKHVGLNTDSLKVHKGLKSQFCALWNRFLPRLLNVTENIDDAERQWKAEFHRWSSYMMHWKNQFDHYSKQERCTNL
Procedure, shortened: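 Electric eel AChE stock was kept frozen in 0.1 M KH2PO4 (pH 8). Assay used phosphate buffer pH 8.0, DTNB and 1.0 mM acetylthiocholine at 37 °C, after 10 min enzyme–inhibitor preincubation. A412 was read at 1-min intervals for 10 min. Inhibitor range was 0–200 nM. IC50 was taken at 50% inhibition; duplicates, mean reported.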

Row | SMILES | IC50 (Acetylcholinesterase [1]) [nM] | IC50 (Acetylcholinesterase [2]) [nM] | IC50 (Acetylcholinesterase [3]) [nM]
1 | CCCCC1=NC2(CCCC2)C(=O)N1Cc1ccc(-c2ccccc2C(=O)OC(C)(C)C)cc1 | 271 | 269 | 277
2 | CCCCC1=NC2(CCCC2)C(=O)N1Cc1ccc([N+](=O)[O-])cc1 | 134 | 135 | 149
3 | CCCCC1=NC2(CCCC2)C(=O)N1CCN1C(=O)c2ccccc2C1=O | 234 | 231 | 250
4 | CCCCC1=NC2(CCCC2)C(=O)N1Cc1cc2c(cc1C)OCO2 | 216 | 232 | 212
5 | CCCCC1=NC2(CCCC2)C(=O)N1Cc1ccc(-c2ccccc2C(=O)OC)cc1 | 243 | 241 | 236
6 | CCCCC1=NC2(CCCC2)C(=O)N1Cc1ccc(-c2ccccc2C#N)cc1 | 90 | 82.5 | 90
7 | CCCCC1=NC2(CCCC2)C(=O)N1Cc1ccc(Br)cc1 | 70 | 70 | 67.5
8 | CCCCC1=NC2(CCCC2)C(=O)N1Cc1cc(OC)c(OC)cc1Br | 77.5 | 82.5 | 80
9 | CCCCC1=NC2(CCCC2)C(=O)N1CC(=O)c1ccc(Cl)cc1 | 280 | 286 | 280
10 | CN(C)C(=O)Oc1cccc([N+](C)(C)C)c1 [NEOSTIGMINE BROMIDE] | 35 |  | 47.5
